Assay outcomes (PubChem)
KCNK3 block – human KCNK3 channel inhibitors, primary screen, CHO cells, FluxOR thallium flux, B-score; FluxOR fluorescence; active compounds read low; B-score at 10 µM; 340,000 tested, 0.84% active; AID 602410, 2012;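 active means B-score under library mean minus 4 SD, starting fluorescence ratio at most library mean plus 5 SD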;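 further: more negative B-score means stronger inhibition of thallium flux through KCNK3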
KCNQ1 inh – inhibitors of human KCNQ1 channel, primary screen, cell-based, thallium flux, high-throughput; Potassium voltage-gated channel subfamily KQT member 1 (Homo sapiens), P51787; CHO-K1 KCNQ1, FluxOR thallium flux fluorescence; active compounds read high; B-score at 10 µM; 310,000 tested, 1.3% active;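 active means compounds whose thallium flux B-score, printed positive for inhibition, exceeds three library SD while starting fluorescence stays within three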;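 further: channel opened by potassium depolarization with thallium stimulus after 20 min compound exposure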
KCNQ1 pot – potentiators or activators of KCNQ1 channel, primary screen, cell-based, thallium flux, high-throughput; B-score at 10 µM; AID 2648, 2010; 310,000 tested, 0.35% active; Potassium voltage-gated channel subfamily KQT member 1 (Homo sapiens), P51787; CHO-K1 KCNQ1, thallium flux FluxOR fluorescence; active compounds read high;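 active means fluorescence ratio B-score, a plate-corrected score, at least three library SD, with initial intensity B-score within 5 SD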
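Schedule – 37 °C overnight plating, 90-min dark dye load, 20-min compound pretreatment · System – stable KCNQ1 CHO-K1 line · Probe or stimulus – thallium- and potassium-containing depolarizing buffer · Measured by – kinetic FluxOR fluorescence, 10 s baseline plus 110 s post-stimulus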
KCNK9 inh – KCNK9 potassium channel inhibitors, primary screen, HEK293 cells, thallium flux. 310,000 tested, 1.2% active. Potassium channel subfamily K member 9 (Homo sapiens), Q9NPC2. FluxOR thallium flux fluorescence; active compounds read low. B-score at 10 µM. AID 488922, 2010;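 active means ratio B-score over 3 SD below the library mean, with starting fluorescence within 5 SD of its mean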;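 further: negative B-score means less thallium flux so channel inhibition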
hERG rescue – hERG rescue from dofetilide block, primary screen, cell-based, CHO-hERG, FluxOR thallium flux, dofetilide IC70; Voltage-gated inwardly rectifying potassium channel KCNH2 (Homo sapiens), Q12809; dofetilide IC70 present; activation (rescue from dofetilide block), less the hit threshold, % at 10 µM; 310,000 tested, 0.51% active; AID 1511, 2009;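 active means activation above the mean of controls blocked by dofetilide plus 5 SD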;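 further: thallium influx through hERG after potassium depolarization seen as dye fluorescence rise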
Kir21 block – inhibitors of mouse Kir2.1 inward-rectifier potassium channel. Inward rectifier potassium channel 2 (Mus musculus), P35561. HEK293-Kir2.1, FluxOR thallium flux fluorescence; active compounds read low. B-score at 10 µM. 310,000 tested, 0.85% active. AID 1672, 2009;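 active means fluorescence ratio B-score at or below minus 3 SD of library scores, with starting-brightness B-score within 2 SD, cut at about -4.2 in these data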;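 further: channel flux triggered by added potassium and thallium sulfate stimulus; B-score of peak minus minimum fluorescence over baseline after thallium stimulus; more negative B-score means stronger Kir2.1 block with less thallium influx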
KCNQ1 inh valid – KCNQ1 potassium channel inhibitors, confirmation, cell-based, Tl flux, duplicate; shares compounds with KCNQ1 inh; KCNQ1 cell line, FluxOR thallium flux fluorescence; inhibition, % at 10 µM; 1,600 tested, 93% active;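 active means primary screen active, with duplicate mean exceeding buffer control mean plus 3 SD of buffer wells, cut at about 28% in these data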
CHO KCNQ1 ctr – thallium flux effects in parental CHO cells, counter-screen for KCNQ1 inhibitor project, cell-based, Tl flux. 1,600 tested, 21% active. AID 588366, 2011. parental CHO-K1, FluxOR thallium flux fluorescence ratio; active compounds read low; zero means no signal rise above baseline. fluorescence ratio (Tl flux) at 10 µM. shares compounds with KCNQ1 inh;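 active means mean of duplicate thallium-flux fluorescence ratios in parental host cells more than 5 SD below the buffer control mean, cut at about 0.38 in these data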;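 further: ratio is peak minus minimum fluorescence divided by baseline fluorescence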
KCNQ1 ephys val – KCNQ1 channel inhibitors, confirmation, orthogonal assay, cell-based, automated electrophysiology; shares compounds with KCNQ1 inh; KCNQ1-CHO cells, automated patch clamp current; calls only at 10 µM; 490 tested, 20% active;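 active means KCNQ1 current drop exceeding 3 SD of negative control wells, seen in both duplicate runs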;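 further: steady state current during a 2 s step from -80 to +40 mV; negative values mean current inhibition and positive values mean potentiation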
KCNQ2 spec – KCNQ2 channel inhibition, selectivity assay for KCNQ1 inhibitor project, cell-based. shares compounds with KCNQ1 inh. KCNQ2 cells, FluxOR thallium flux fluorescence. inhibition, % at 10 µM. 1,600 tested, 71% active. AID 651746, 2012;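 active means mean percent inhibition of the KCNQ2 thallium signal more than 5 SD above the buffer-only control wells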;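 further: KCNQ2 expressed in CHO cells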
KCNQ1 KCNE1 spec – KCNQ1/KCNE1 channel inhibition, selectivity assay for KCNQ1 inhibitor project, CHO-K1 cells, thallium flux, FluxOR. shares compounds with KCNQ1 inh. 1,600 tested, 77% active. AID 652147, 2013. inhibition, % at 10 µM. FluxOR thallium flux fluorescence;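 active means mean percent inhibition of duplicate wells above the buffer-only control mean plus 3 SD of those controls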
Target sequence (P51787 whole entry, looked up): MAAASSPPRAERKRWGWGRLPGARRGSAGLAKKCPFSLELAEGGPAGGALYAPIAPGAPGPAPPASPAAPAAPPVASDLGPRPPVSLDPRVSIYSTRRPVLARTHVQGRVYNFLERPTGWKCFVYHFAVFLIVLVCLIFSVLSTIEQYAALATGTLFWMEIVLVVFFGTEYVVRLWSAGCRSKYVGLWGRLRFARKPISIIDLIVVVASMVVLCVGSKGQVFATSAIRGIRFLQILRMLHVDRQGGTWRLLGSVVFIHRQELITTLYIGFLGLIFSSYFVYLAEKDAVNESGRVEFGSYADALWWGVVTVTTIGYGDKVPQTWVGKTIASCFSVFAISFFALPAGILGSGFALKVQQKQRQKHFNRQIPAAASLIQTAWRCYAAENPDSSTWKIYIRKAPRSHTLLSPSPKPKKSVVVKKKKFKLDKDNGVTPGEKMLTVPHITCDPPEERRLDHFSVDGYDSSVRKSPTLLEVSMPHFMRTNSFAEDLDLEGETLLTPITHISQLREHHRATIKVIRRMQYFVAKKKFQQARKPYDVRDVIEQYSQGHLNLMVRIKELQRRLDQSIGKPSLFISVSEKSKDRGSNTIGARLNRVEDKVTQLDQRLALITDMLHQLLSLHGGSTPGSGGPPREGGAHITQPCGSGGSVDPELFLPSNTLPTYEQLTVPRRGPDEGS
KCNK9 inh conf – KCNK9 potassium channel inhibitors, confirmation, HEK293 cells, thallium flux, duplicate | FluxOR thallium flux fluorescence | shares compounds with KCNK9 inh | 4,900 tested, 43% active | inhibition, % at 10 µM;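 active means thallium signal inhibited by more than 5 SD of the compound-free buffer control wells, on both duplicate plates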
Kir21 sel – mouse Kir2.1 channel inhibition, confirmation, selectivity assay for KCNK9 modulator project, cell-based, HEK293, thallium flux; shares compounds with KCNK9 inh; 4,900 tested, 4% active; inhibition, % at 10 µM; AID 492993, 2010; Kir2.1 cells, FluxOR thallium flux fluorescence;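 active means thallium signal drop more than 5 SD beyond the mean of the no-compound control wells, seen in both duplicate plates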;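 further: signal is fluorescence rise after thallium addition divided by baseline fluorescence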
HEK293 Tl ctr – thallium flux in non-induced HEK293 cells, confirmation, counter-screen for KCNK9 inhibitor project, cell-based, second counter screen, non-induced KCNK9-HEK293; shares compounds with KCNK9 inh; 4,900 tested, 40% active; FluxOR thallium flux; inhibition, % at 10 µM; AID 492997, 2010;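 active means thallium signal drop beyond 5 SD of the untreated control mean, on both duplicate plates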
KCNK3 inh conf – retest of human KCNK3 channel inhibitors, confirmation, CHO cells, FluxOR thallium flux, triplicate; ratio percent of control, % at 10 µM; FluxOR fluorescence; 0% buffer, 100% carvedilol maximal block; shares compounds with KCNK3 block; 2,400 tested, 99% active;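 active means ratio percent of control, averaged over triplicates, above buffer control mean plus 5 SD, cut at about 64% in these data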;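 further: ratio is the fluorescence rise from min to max over baseline after thallium stimulus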
KCNK3 uninduced – thallium flux inhibition in non-induced cells, primary screen, counter-screen for KCNK3 inhibitor project, cell-based, non-induced KCNK3 line, FluxOR thallium, triplicate | shares compounds with KCNK3 block | thallium flux ratio (lower = more inhibition) at 10 µM | 2,400 tested, 40% active | non-induced KCNK3 parental cells; active compounds read low;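 active means thallium flux ratio, averaged over three wells, more than 5 SD below the buffer control mean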;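 further: host cells are CHO cells without KCNK3 induction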
A number is an active result; - = inactive; . = not tested or not shown; + = active, no number. A selection: hits, their analogues and other compounds. The true share with any hit is near 3.8%.

SMILES | KCNK3 block | KCNQ1 inh | KCNQ1 pot | KCNK9 inh | hERG rescue | Kir21 block | KCNQ1 inh valid | CHO KCNQ1 ctr | KCNQ2 spec | KCNQ1 KCNE1 spec | KCNK3 inh conf | KCNK3 uninduced | others
Cc1ccc(-c2cc(C(=O)Nc3ccc(S(=O)(=O)Nc4onc(C)c4C)cc3)c3ccccc3n2)cc1 | - | - | - | - | - | - | . | . | . | . | . | . | KCNK9 inh conf=-;Kir21 sel=-;HEK293 Tl ctr=-
CCOC(=O)C1CCCN(C(=O)c2ccc(Cl)c(S(=O)(=O)N3CCCCC3)c2)C1 (stereo not drawn) | - | - | - | - | - | - | . | . | . | . | . | . | KCNK9 inh conf=-;Kir21 sel=-;HEK293 Tl ctr=-
CCOC(=O)c1c(CSC(=N)N)n(C)c2cc(Br)c(OC(C)=O)cc12 | -8.79 | 8 | - | - | - | - | 43.0 | - | 60.0% | 78.5% | 117.3 | 0.136
O=C(Nc1cccc(C(F)(F)F)c1)C(Sc1ncnc2ccccc12)c1ccccc1 (stereo not drawn) | - | - | - | - | - | - | . | . | . | . | . | .
COn1c(SCc2ccccc2)nc2ccccc2c1=O | - | - | - | - | - | - | . | . | . | . | . | .
CC(C)=CCc1c(O)cc(O)c2c1OC(c1ccc(O)cc1)CC2=O (stereo not drawn) | -14.9 | 9 | - | -11.9 | - | -6.39 | 130.5 | 0.345 | 107.7% | + | 138.7 | 0.109 | KCNK9 inh conf=48.5%;Kir21 sel=-;HEK293 Tl ctr=-
CCC(C)c1ccc(NC(=S)NCc2cccs2)cc1 (stereo not drawn) | -9.51 | 7 | - | - | - | - | 90.0 | - | 61.3% | 95.0% | 110.7 | - | KCNQ1 ephys val=+
CC1C(=O)N(Cc2ccccc2F)c2ccccc2N1C(=O)c1c(F)cccc1F (stereo not drawn) | -9.02 | 15 | - | -7.67 | - | - | 58.0 | - | 78.3% | 50.5% | 87.0 | -
O=C1NC(=Nc2ccccc2Cl)S/C1=C\c1cc([N+](=O)[O-])ccc1O | -13.6 | 23 | - | - | - | - | 197.0 | 0.17 | 166.0% | + | 169.0 | 0.033
CCOC(=O)c1c(NC(=O)C(C)OC(=O)c2ccc(NC(=O)CC#N)cc2)sc2c1CCCC2 (stereo not drawn) | -9.11 | 8 | - | - | - | - | 104.5 | - | 90.7% | 187.0% | 87.3 | 0.143 | KCNQ1 ephys val=-
CCCCNCCS(=O)(=O)NCc1ccc(OC)cc1 | - | . | . | . | . | . | . | . | . | . | . | .
CCOC(=O)C1CCN(c2c(C(=O)c3ccccc3)cnc3ccc(CC)cc23)CC1 | -11.6 | 7 | - | -11.1 | - | - | 134.5 | - | 128.3% | 192.5% | 109.7 | - | KCNK9 inh conf=28.0%;Kir21 sel=-;HEK293 Tl ctr=33.5%
O=C(NCc1ccco1)/C(=C/c1ccc(Cl)cc1)NC(=O)c1ccco1 | - | - | - | - | - | - | . | . | . | . | . | .
Cc1sc(NC(=O)c2cc(-c3ccccc3)nc3ccccc23)c(C(N)=O)c1C | - | 6 | - | - | - | - | 97 | - | 100% | 140% | . | . | KCNQ1 ephys val=-
Cc1ccc(C(=O)Nc2ccc3c(c2)OCO3)cc1S(=O)(=O)N1CCCC1 | - | - | - | - | - | - | . | . | . | . | . | .
CC(Oc1cccc(Cl)c1)C(=O)Nc1ccccc1C(=O)N1CCCCC1 (stereo not drawn) | - | - | - | - | - | - | . | . | . | . | . | .
COc1cc2c(cc1NC(=O)CSc1ccc(Cl)cc1)oc1ccccc12 | - | - | - | - | - | - | . | . | . | . | . | .
COc1ccc(-n2cc(-c3ccccc3)c3c(N4CC(C)OC(C)C4)ncnc32)cc1 (stereo not drawn) | -10.8 | 12 | - | - | - | - | 121.0 | - | 141.7% | 170.0% | 114.0 | 0.133 | KCNQ1 ephys val=-
Cc1cc(-c2ccc(C(C)C)c(S(=O)(=O)N3CCOc4ccccc43)c2)on1 | -11.5 | 7 | - | -6.66 | - | - | 96.0 | - | 82.7% | 107.0% | 110.7 | - | KCNQ1 ephys val=-
CN(CC(=O)NC(=O)NCc1ccccc1)Cc1ccc(Cl)c(Cl)c1 | - | - | - | - | - | - | . | . | . | . | . | . | KCNK9 inh conf=-;Kir21 sel=-;HEK293 Tl ctr=-
CC(Cc1cccs1)NC(=O)Nc1cccc(Cl)c1 (stereo not drawn) | -11.2 | 9 | - | -18.4 | - | - | 127.0 | - | - | 71.0% | 108.7 | - | KCNQ1 ephys val=+;KCNK9 inh conf=53.0%;Kir21 sel=-;HEK293 Tl ctr=31.5%
Cc1ccc2nc3c(c(Nc4ccc(O)cc4)c2c1)CCC3 | - | - | - | - | - | - | . | . | . | . | . | .
